The values below come from ChEMBL document CHEMBL1126267, “A novel synthesis and potent antiinflammatory activity of 4-hydroxy-2(1H)-oxo-1-phenyl-1,8-naphthyridine-3-carboxamides” (1992).

Type in all cases: functional
Common to all, as to conditions: route oral

The test system of assay [1] is Rattus norvegicus. Put plainly: Compound was tested for the inhibition of rat reversed passive Arthus pleurisy after peroral administration of 100 mg/kg dose at 3.22*10e6 no of cells with 3.86*10e6 cells of control. A digest of the protocol:
(§1)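 Male Wistar rats (about 250 g) were given compound orally before the antiserum. Under ether anesthesia, 0.2 mL rabbit anti-egg albumin antiserum was injected intrapleurally. After 30 min, egg albumin (15 mg/100 g body weight in 0.1 mL saline) was given iv. Rats were killed 4.5 h later and the thoracic cavity was rinsed with 5 mL saline. Exudate volume and infiltrated cell number were measured, with inhibition % versus controls as mean ± SEM.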

For assay [2], the system named is Rattus norvegicus. Put plainly: Inhibition of Zymosan-induced rat's paw edema(ZPE) after peroral administration of 100 mg/kg dose. In short, it runs like this: (§2)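 Male Wistar rats (about 150 g) were dosed orally with compound suspended in 5% arabic gum, 1 h before a subplantar hind-paw injection of 0.1 mL saline. The irritant was 1% zymosan for 33 or 1% λ-carrageenin for 34. Paw volume was measured by plethysmograph before dosing and at 4 h (zymosan) or 3 h (carrageenin). Swelling is relative to initial volume, as mean ± SEM. % inhibition is versus the control group's mean swelling.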

Assay [3] relates to Rattus norvegicus. Description: Inhibition of carrageenan-induced rat's paw edema (CPE) after peroral administration of 100 mg/kg dose. In short, it runs like this: as §2
(In general: The carrageenan paw model is a standard test of acute inflammation.)

Assay [4] relates to Rattus norvegicus. Description: Antiinflammatory activity on Carrageenan rat's paw edema(CPE) after peroral administration of 100 mg/kg dose with control swelling of 90.0%.
Assay [5] has as its system Rattus norvegicus. Put plainly: Compound was tested for the inhibition of rat reversed passive Arthus pleurisy after peroral administration of 100 mg/kg dose at 0.82 mL of exudate volume with 0.86 mL of control (injected intrapleurally). In short, it runs like this: as §1
For assay [6], the system named is Rattus norvegicus. Put plainly: Antiinflammatory activity on Zymosan-induced rat's paw edema(ZPE) after peroral administration of 100 mg/kg dose with control swelling of 85.5%. A digest of the protocol:
(§3)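 Male Wistar rats weighing about 150 g were dosed orally with compound suspended in 5% arabic gum. 1 h later, 1% zymosan in 0.1 mL saline was injected subplantarly into the hind paw. Paw volume was measured by plethysmograph before dosing and 4 h after zymosan, with edema as the volume difference. Inhibition % was derived from mean swelling versus the control group.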

Assay [7] relates to Rattus norvegicus. Description: Compound was tested for the inhibition of rat reversed passive Arthus pleurisy after peroral administration of 30 mg/kg dose at 0.33 mL of exudate volume with 0.68 mL of control (injected intrapleurally). In short, it runs like this: (§4)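 Male Wistar rats (about 250 g) under ether received 0.2 mL rabbit anti-egg-albumin antiserum intrapleurally. Thirty min later they got 15 mg EA/100 g body weight in 0.1 mL saline iv. Compounds were given orally beforehand. Rats were killed 4.5 h after induction and the thoracic cavity rinsed with 5 mL saline. Exudate volume and infiltrated cell count were read as mean ± SE. % inhibition is versus control.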

Assay [8] deals with Rattus norvegicus. Description: Compound was tested for the inhibition of rat reversed passive Arthus pleurisy after peroral administration of 30 mg/kg dose at 2.79*10e6 no of cells with 3.24*10e6 cells of control. In short, it runs like this:
as §4

For assay [9], the system named is Rattus norvegicus. Description: Compound was tested for the inhibition of arachidonic acid-induced rat's paw edema(APE) after peroral administration of 100 mg/kg dose with control swelling of 51.6%. In short, it runs like this:
(§5)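 Test: arachidonic acid paw edema in male Wistar rats of about 150 g. Oral dosing in 5% arabic gum came 1 h before subplantar injection of 1% arachidonic acid sodium salt in 0.1 mL saline into the hind paw. Plethysmograph paw volume was read before dosing and 1 h post-irritant, and edema = volume difference. % inhibition was taken from mean swelling against controls.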

Assay [10] has as its system Rattus norvegicus. Description: Compound was tested for the inhibition of rat reversed passive Arthus pleurisy after peroral administration of 10 mg/kg dose at 0.44 mL of exudate volume with 0.68 mL of control (injected intrapleurally). In short, it runs like this: as §1
The subject of assay [11] is Rattus norvegicus. Put plainly: Compound was tested for the inhibition of arachidonic acid-induced rat's paw edema(APE) after peroral administration of 30 mg/kg dose. A digest of the protocol:
as §5

In assay [12] the test system is Rattus norvegicus. Put plainly: Compound was tested for the inhibition of rat reversed passive Arthus pleurisy after peroral administration of 100 mg/kg dose at 1.52*10e6 no of cells with 3.24*10e6 cells of control. In short, it runs like this: as §1
The test system of assay [13] is Rattus norvegicus. Description: Antiinflammatory activity on Carrageenan rat's paw edema(CPE) after peroral administration of 30 mg/kg dose.
In assay [14] the test system is Rattus norvegicus. Description: Antiinflammatory activity on Carrageenan rat's paw edema(CPE) after peroral administration of 100 mg/kg dose with control swelling of 69.9%.
For assay [15], the system named is Rattus norvegicus. Description: Compound was tested for the inhibition of rat reversed passive Arthus pleurisy after peroral administration of 100 mg/kg dose at 0.12 mL of exudate volume with 0.68 mL of control (injected intrapleurally). A digest of the protocol:
as §1

The test system of assay [16] is Rattus norvegicus. Description: Antiinflammatory activity on Zymosan-induced rat's paw edema(ZPE) after peroral administration of 30 mg/kg dose with control swelling of 66.9%. In short, it runs like this:
as §3

The subject of assay [17] is Rattus norvegicus. Put plainly: Compound was tested for the inhibition of rat reversed passive Arthus pleurisy after peroral administration of 10 mg/kg dose at 3.18*10e6 no of cells with 3.24*10e6 cells of control. A digest of the protocol: as §1
Assay [18] relates to Rattus norvegicus. Description: Compound was tested for the inhibition of Carrageenan rat's paw edema(CPE) after peroral administration of 30 mg/kg dose.
In assay [19] the test system is Rattus norvegicus. Put plainly: Compound was tested for the inhibition of rat reversed passive Arthus pleurisy after peroral administration of 3 mg/kg dose at 3.17*10e6 no of cells with 3.24*10e6 cells of control. A digest of the protocol: as §4
Assay [20] deals with Rattus norvegicus. Description: Compound was tested for the inhibition of arachidonic acid-induced rat's paw edema(APE) after peroral administration of 30 mg/kg dose with control swelling of 33.8%. In short, it runs like this: as §5
The test system of assay [21] is Rattus norvegicus. Put plainly: Antiinflammatory activity on Zymosan-induced rat's paw edema(ZPE) after peroral administration of 100 mg/kg dose with control swelling of 66.9%. In short, it runs like this:
as §3

The test system of assay [22] is Rattus norvegicus. Description: Compound was tested for the inhibition of rat reversed passive Arthus pleurisy after peroral administration of 3 mg/kg dose at 0.6 mL of exudate volume with 0.68 mL of control (injected intrapleurally). In short, it runs like this:
as §4

The subject of assay [23] is Rattus norvegicus. Put plainly: Compound was tested for the inhibition of Zymosan-induced rat's paw edema(ZPE) after peroral administration of 30 mg/kg dose. In short, it runs like this: as §3
The test system of assay [24] is Rattus norvegicus. Put plainly: Compound was tested for the inhibition of arachidonic acid-induced rat's paw edema(APE) after peroral administration of 100 mg/kg dose. A digest of the protocol:
as §5

As to `O=C(Nc1cccc(Cl)c1)c1c(O)c2cccnc2n(-c2ccccc2)c1=O`, the inhibition in vivo at 100 mg/kg in the assay on Rattus norvegicus [1] amounted to 21.7%; with Rattus norvegicus [2] it was 7.6%; with Rattus norvegicus [3], 13.4%; in the assay on Rattus norvegicus [5], 5.2%. For the same compound, the Swelling in the assay with Rattus norvegicus [4] amounted to 77.9%; in the assay on Rattus norvegicus [6], 79%.
In the case of `O=C(Cn1c(=O)sc2ccc(Cl)cc21)N1CCN(CCO)CC1` [TIARAMIDE], the inhibition in vivo at 30 mg/kg in the assay with Rattus norvegicus [7] was found to be 59.3%; in the assay on Rattus norvegicus [8] it was 9.8%; with Rattus norvegicus [11] it was 5%; in the assay on Rattus norvegicus [18], 8.4%; with Rattus norvegicus [23], 15.1%. The Swelling with Rattus norvegicus [9] turned out to be 26.7%; in the assay with Rattus norvegicus [13], 64%; in the assay with Rattus norvegicus [14] it was 60.6%; in the assay on Rattus norvegicus [16], 56.8%; in the assay on Rattus norvegicus [20] it was 32.1%; in the assay with Rattus norvegicus [21], 51.5%. Moreover, the inhibition in vivo at 100 mg/kg with Rattus norvegicus [2] was 23%; in the assay on Rattus norvegicus [3], 13.3%; in the assay with Rattus norvegicus [12] it was 67.2%; with Rattus norvegicus [15], 94.9%; in the assay on Rattus norvegicus [24] it was 48.3%. For the same compound, the inhibition in vivo at 10 mg/kg was found to be 40.7% with Rattus norvegicus [10] and 2.3% in the assay on Rattus norvegicus [17]. For the same compound, the inhibition in vivo at 3 mg/kg in the assay with Rattus norvegicus [19] was 2.7%; in the assay on Rattus norvegicus [22], 13.6%.

One may read the inhibition in vivo as the drop in the measured response relative to a control, in per cent.
